{"source": "ChEMBL document CHEMBL4304756", "about": "“Second-Generation Tryptamine Derivatives Potently Sensitize Colistin Resistant Bacteria to Colistin” (ACS Med Chem Lett, 2019)", "key": {"[1]": {"test_system": "Klebsiella pneumoniae", "test": "Potentiation of colistin-induced antibacterial activity against Klebsiella pneumoniae B9 assessed as reduction in colistin MIC at 7.5 uM incubated for 16 hrs by broth microdilution method (reference value: 512 ug/ml)", "format": "functional", "settings": "B9, 16 h"}, "[2]": {"test": "Hemolytic activity in sheep RBC at 200 uM incubated for 1 hr by UV spectrophotometry", "format": "ADME, cell-based, Ovis aries, Erythrocyte", "settings": "sheep red blood cells (erythrocytes), read-out: Activity", "how_it_was_run": "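Red blood cells exposed to compound at 200 μM, with percent cell lysis recorded.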"}, "[3]": {"test_system": "Acinetobacter baumannii", "test": "Potentiation of colistin-induced antibacterial activity against Acinetobacter baumannii 17978 harbouring mcr-1 gene assessed as reduction in colistin MIC at 15 uM incubated for 16 hrs by broth microdilution method", "format": "functional, organism-based", "how_it_was_run": "(§1)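 For the dose-response, colistin MIC was measured against mcr-1 plasmid-bearing E. coli, K. pneumoniae and A. baumannii while the adjuvant concentration was lowered stepwise (30, 15 μM, down to 5 μM). The aim was to find where the MIC rose above the 2 μg/mL CLSI susceptibility breakpoint.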"}, "[4]": {"test_system": "Acinetobacter baumannii", "test": "Antivirulence activity in Acinetobacter baumannii 4106 infected Galleria mellonella larvae model assessed as survival rate at 50 mg/kg measured at 24 hrs interval over 4 days", "format": "functional", "how_it_was_run": "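A. baumannii 4106 was given to Galleria mellonella larvae at 6 × 10^5 CFU, the lethal inoculum found by dose escalation. Larvae were treated with colistin 50 mg/kg, adjuvant 50 mg/kg, colistin plus adjuvant (50 mg/kg each), or tigecycline 100 mg/kg as positive control. Survival was scored out to day 4.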"}, "[5]": {"test_system": "Klebsiella pneumoniae", "test": "Potentiation of colistin-induced antibacterial activity against Klebsiella pneumoniae 2210291 assessed as colistin MIC at 50 uM incubated for 16 hrs by broth microdilution method (reference value: 1 ug/ml)", "format": "functional", "settings": "Klebsiella pneumoniae, 2210291, 16 h"}, "[6]": {"test_system": "Klebsiella pneumoniae", "test": "Potentiation of colistin-induced antibacterial activity against Klebsiella pneumoniae C3 assessed as reduction in colistin MIC at 10 uM incubated for 16 hrs by broth microdilution method (reference value: 512 ug/ml)", "format": "functional", "settings": "C3, 16 h"}, "[7]": {"test_system": "Escherichia coli", "test": "Potentiation of colistin-induced antibacterial activity against Escherichia coli YD626 harbouring mcr-1 gene assessed as reduction in colistin MIC at 15 uM incubated for 16 hrs by broth microdilution method", "format": "functional, organism-based", "how_it_was_run": "as §1"}, "[8]": {"test_system": "Klebsiella pneumoniae", "test": "Potentiation of colistin-induced antibacterial activity against Klebsiella pneumoniae B9 assessed as reduction in colistin MIC at 20 uM incubated for 16 hrs by broth microdilution method (reference value: 512 ug/ml)", "format": "functional", "settings": "B9, 16 h"}, "[9]": {"test_system": "Klebsiella pneumoniae", "test": "Potentiation of colistin-induced antibacterial activity against Klebsiella pneumoniae C3 assessed as reduction in colistin MIC at 15 uM incubated for 16 hrs by broth microdilution method (reference value: 512 ug/ml)", "format": "functional", "settings": "C3, 16 h"}, "[10]": {"test_system": "Klebsiella pneumoniae", "test": "Potentiation of colistin-induced antibacterial activity against Klebsiella pneumoniae B9 assessed as reduction in colistin MIC at 5 uM incubated for 16 hrs by broth microdilution method (reference value: 512 ug/ml)", "format": "functional", "settings": "B9, 16 h"}, "[11]": {"test_system": "Acinetobacter baumannii", "test": "Potentiation of colistin-induced antibacterial activity against Acinetobacter baumannii 4106 assessed as reduction in colistin MIC at 15 uM incubated for 16 hrs by broth microdilution method (reference value: 1024 ug/ml)", "format": "functional", "settings": "Acinetobacter baumannii, 4106, 16 h"}, "[12]": {"test_system": "Acinetobacter baumannii", "test": "Potentiation of colistin-induced antibacterial activity against Acinetobacter baumannii 17978 harbouring mcr-1 gene assessed as colistin sensitization activity in presence of Tween 80 at 30 uM incubated for 16 hrs by broth microdilution method", "format": "functional, organism-based", "how_it_was_run": "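To exclude nonspecific aggregation, colistin resensitization of A. baumannii 17978+mcr-1 was run with adjuvant at 30 μM, with and without 0.01% Tween 80.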"}, "[13]": {"test_system": "Klebsiella pneumoniae", "test": "Potentiation of colistin-induced antibacterial activity against Klebsiella pneumoniae 2210291 harbouring mcr-1 gene assessed as reduction in colistin MIC at 15 uM incubated for 16 hrs by broth microdilution method", "format": "functional, organism-based", "how_it_was_run": "as §1"}, "[14]": {"test_system": "Acinetobacter baumannii", "test": "Potentiation of colistin-induced antibacterial activity against Acinetobacter baumannii 17978 harbouring mcr-1 gene assessed as colistin MIC at 50 uM incubated for 16 hrs by broth microdilution method (reference value: 16 ug/ml)", "format": "functional", "settings": "Acinetobacter baumannii, 17978, 16 h"}, "[15]": {"test_system": "Acinetobacter baumannii", "test": "Potentiation of colistin-induced antibacterial activity against Acinetobacter baumannii 17978 harbouring mcr-1 gene assessed as colistin sensitization activity at 30 uM incubated for 16 hrs by broth microdilution method", "format": "functional, organism-based"}, "[16]": {"test_system": "Acinetobacter baumannii", "test": "Potentiation of colistin-induced antibacterial activity against Acinetobacter baumannii 4106 assessed as reduction in colistin MIC at 5 uM incubated for 16 hrs by broth microdilution method (reference value: 1024 ug/ml)", "format": "functional", "settings": "Acinetobacter baumannii, 4106, 16 h"}, "[17]": {"test_system": "Acinetobacter baumannii", "test": "Potentiation of colistin-induced antibacterial activity against Acinetobacter baumannii 4106 assessed as reduction in colistin MIC at 7.5 uM incubated for 16 hrs by broth microdilution method (reference value: 1024 ug/ml)", "format": "functional", "settings": "Acinetobacter baumannii, 4106, 16 h", "how_it_was_run": "(§2)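 Colistin MIC was measured against chromosomally colistin-resistant strains (K. pneumoniae B9, C3; A. baumannii 4106, among four strains) with adjuvant at fixed levels from 20 μM down to 7.5 μM. Fold reduction was reported against colistin alone, with the CLSI breakpoint taken as ≤2 μg/mL.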"}, "[18]": {"test_system": "Acinetobacter baumannii", "test": "Potentiation of colistin-induced antibacterial activity against Acinetobacter baumannii 3941 assessed as reduction in colistin MIC at 20 uM incubated for 16 hrs by broth microdilution method (reference value: 512 ug/ml)", "format": "functional", "settings": "Acinetobacter baumannii, 3941, 16 h"}, "[19]": {"test_system": "Escherichia coli", "test": "Potentiation of colistin-induced antibacterial activity against Escherichia coli YD626 harbouring mcr-1 gene assessed as reduction in colistin MIC at 5 uM incubated for 16 hrs by broth microdilution method (reference value: 8 ug/ml)", "format": "functional", "settings": "YD626, 16 h", "how_it_was_run": "as §1"}, "[20]": {"test_system": "Acinetobacter baumannii", "test": "Potentiation of colistin-induced antibacterial activity against Acinetobacter baumannii 4106 assessed as reduction in colistin MIC at 10 uM incubated for 16 hrs by broth microdilution method (reference value: 1024 ug/ml)", "format": "functional", "settings": "Acinetobacter baumannii, 4106, 16 h"}, "[21]": {"test_system": "Klebsiella pneumoniae", "test": "Potentiation of colistin-induced antibacterial activity against Klebsiella pneumoniae C3 assessed as reduction in colistin MIC at 7.5 uM incubated for 16 hrs by broth microdilution method (reference value: 512 ug/ml)", "format": "functional", "settings": "C3, 16 h", "how_it_was_run": "as §2"}, "[22]": {"test_system": "Klebsiella pneumoniae", "test": "Potentiation of colistin-induced antibacterial activity against Klebsiella pneumoniae 2210291 harbouring mcr-1 gene assessed as reduction in colistin MIC at 5 uM incubated for 16 hrs by broth microdilution method (reference value: 16 ug/ml)", "format": "functional", "settings": "Klebsiella pneumoniae, 2210291, 16 h", "how_it_was_run": "as §1"}, "[23]": {"test_system": "Klebsiella pneumoniae", "test": "Potentiation of colistin-induced antibacterial activity against Klebsiella pneumoniae 2210291 harbouring mcr-1 gene assessed as colistin MIC at 50 uM incubated for 16 hrs by broth microdilution method (reference value: 16 ug/ml)", "format": "functional", "settings": "Klebsiella pneumoniae, 2210291, 16 h"}, "[24]": {"test_system": "Klebsiella pneumoniae", "test": "Potentiation of colistin-induced antibacterial activity against Klebsiella pneumoniae C3 assessed as reduction in colistin MIC at 20 uM incubated for 16 hrs by broth microdilution method (reference value: 512 ug/ml)", "format": "functional", "settings": "C3, 16 h", "how_it_was_run": "as §2"}, "[25]": {"test_system": "Escherichia coli", "test": "Potentiation of colistin-induced antibacterial activity against Escherichia coli YD626 assessed as colistin MIC at 50 uM incubated for 16 hrs by broth microdilution method (reference value: 1 ug/ml)", "format": "functional", "settings": "YD626, 16 h"}, "[26]": {"test_system": "Klebsiella pneumoniae", "test": "Potentiation of colistin-induced antibacterial activity against Klebsiella pneumoniae B9 assessed as reduction in colistin MIC at 15 uM incubated for 16 hrs by broth microdilution method (reference value: 512 ug/ml)", "format": "functional", "settings": "B9, 16 h"}}, "note": "Active and inactive are the calls of the source. No cut-off for these calls is given here."}
{"smiles": "O=C(NCCc1c[nH]c2ccc(Br)cc12)Nc1cc(Cl)c(Br)c(Cl)c1", "values": [{"measurement": "MIC", "setting": "[1]", "value": "≤ 0.25", "unit": "mg/L"}, {"measurement": "hemolysis at 1 h, 200 µM", "setting": "[2]", "value": "< 2.5", "unit": "%"}, {"measurement": "Activity", "setting": "[3]", "value": "Active"}, {"measurement": "Activity", "setting": "[4]", "value": 0, "unit": "%"}, {"measurement": "MIC", "setting": "[5]", "value": 0.5, "unit": "mg/L"}, {"measurement": "MIC", "setting": "[6]", "value": 1, "unit": "mg/L"}, {"measurement": "Activity", "setting": "[7]", "value": "Active"}, {"measurement": "MIC", "setting": "[8]", "value": "≤ 0.25", "unit": "mg/L"}, {"measurement": "MIC", "setting": "[9]", "value": 0.5, "unit": "mg/L"}, {"measurement": "MIC", "setting": "[10]", "value": 0.5, "unit": "mg/L"}, {"measurement": "MIC", "setting": "[11]", "value": "≤ 0.5", "unit": "mg/L"}, {"measurement": "Activity", "setting": "[12]", "value": "Active"}, {"measurement": "Activity", "setting": "[13]", "value": "Active"}, {"measurement": "MIC", "setting": "[14]", "value": 0.5, "unit": "mg/L"}, {"measurement": "Activity", "setting": "[15]", "value": "Active"}, {"measurement": "MIC", "setting": "[16]", "value": 4, "unit": "mg/L"}, {"measurement": "MIC", "setting": "[17]", "value": 1, "unit": "mg/L"}, {"measurement": "MIC", "setting": "[18]", "value": 2, "unit": "mg/L"}, {"measurement": "MIC", "setting": "[19]", "value": 1, "unit": "mg/L"}, {"measurement": "MIC", "setting": "[20]", "value": 1, "unit": "mg/L"}, {"measurement": "MIC", "setting": "[21]", "value": 2, "unit": "mg/L"}, {"measurement": "MIC", "setting": "[22]", "value": 2, "unit": "mg/L"}, {"measurement": "MIC", "setting": "[23]", "value": 0.5, "unit": "mg/L"}, {"measurement": "MIC", "setting": "[24]", "value": 0.5, "unit": "mg/L"}, {"measurement": "MIC", "setting": "[25]", "value": 0.25, "unit": "mg/L"}, {"measurement": "MIC", "setting": "[26]", "value": "≤ 0.25", "unit": "mg/L"}]}
